Values after ≈ are worked out from the molar mass of the structure shown. Active and inactive are the calls of the source. The calls are words filed in the database; no cut-off is given here.
Legend:
Vaccinia virus = test: Antiviral activity against Vaccinia virus IHD infected in African green monkey BGM cells assessed as plaque reduction measured on day 5 by disk diffusion assay; assay type: functional; details: Orthopoxvirus vaccinia, 120 h, read-out: ED50 (the source's name)
L1210 [1] = test: Antitumor activity against mouse L1210 cells allografted in BDF1 mouse assessed as survival at 50 mg/kg, ip administered as single dose measured on day 30 relative to vehicle-treated control; assay type: functional, organism-based; parameters: dose 50 mg/kg
HeLa = test: Cytotoxicity against human HeLa cells after 48 hrs by Coulter counter analysis; assay type: functional; details: read-out: ED50 (the source's name)
Herpesviridae sp. = test: Antiviral activity against Herpes Simplex virus HF infected in African green monkey BGM cells assessed as plaque reduction measured on day 5 by disk diffusion assay; assay type: functional; details: 120 h, read-out: ED50 (the source's name)
L1210 [2] = test: Antitumor activity against mouse L1210 cells allografted in BDF1 mouse assessed as increase in life span at 100 mg/kg, ip administered as single dose relative to vehicle-treated control; assay type: functional; details: route intraperitoneal
Summary of the method: (§1)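 Single intraperitoneal injection given 24 h after the leukemic cells were introduced, at 100, 200, 500 or 1000 mg/kg. Read-out is % increase in life span (ILS), with the count of 30-day survivors per group recorded (group sizes 7–8 mice).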

L1210 [3] = test: Antitumor activity against mouse L1210 cells allografted in BDF1 mouse assessed as increase in life span at 200 mg/kg, ip administered as single dose relative to vehicle-treated control; assay type: functional; details: route intraperitoneal; summary of the method: as §1
L1210 [4] = test: Antitumor activity against mouse L1210 cells allografted in ip dosed mouse administered as single dose relative to vehicle-treated control; assay type: functional
Summary of the method: (§2)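 Leukemic L1210 cells were introduced into mice. Each compound was then given as a single intraperitoneal injection 24 h later. Activity is expressed as % increase in life span (ILS), with the count of 30-day survivors per group. Doses tested were 100, 200, 500 and 1000 mg/kg.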

L1210 [5] = test: Antitumor activity against mouse L1210 cells allografted in BDF1 mouse assessed as survival at 1000 mg/kg, ip administered as single dose measured on day 30 relative to vehicle-treated control; assay type: functional, organism-based; parameters: dose 1000 mg/kg; summary of the method: as §2
L1210 [6] = test: Chemotherapeutic index, ratio of ILSmax for antitumor activity against mouse L1210 cells allografted in BDF1 mouse to ILS30 for antitumor activity against mouse L1210 cells allografted in BDF1 mouse; assay type: functional
Summary of the method: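 Dose-response curves were determined in L1210-bearing mice, each receiving a single ip injection 24 h after leukemic cell introduction. Chemotherapeutic index = the dose producing maximum % ILS divided by the dose giving 30% ILS.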

L1210 [7] = test: Antitumor activity against mouse L1210 cells allografted in BDF1 mouse assessed as increase in life span at 1000 mg/kg, ip administered as single dose relative to vehicle-treated control; assay type: functional; details: route intraperitoneal; summary of the method: as §1
L1210 [8] = test: Antitumor activity against mouse L1210 cells allografted in BDF1 mouse assessed as increase in life span at 500 mg/kg, ip administered as single dose relative to vehicle-treated control; assay type: functional; details: route intraperitoneal; summary of the method: as §1
L1210 [9] = test: Antitumor activity against mouse L1210 cells allografted in BDF1 mouse assessed as survival at 500 mg/kg, ip administered as single dose measured on day 30 relative to vehicle-treated control; assay type: functional, organism-based; parameters: dose 500 mg/kg; summary of the method: as §2
L1210 [10] = test: Antitumor activity against mouse L1210 cells allografted in BDF1 mouse assessed as survival at 100 mg/kg, ip administered as single dose measured on day 30 relative to vehicle-treated control; assay type: functional, organism-based; parameters: dose 100 mg/kg; summary of the method: as §2
L1210 [11] = test: Antitumor activity against mouse L1210 cells allografted in BDF1 mouse assessed as survival at 200 mg/kg, ip administered as single dose measured on day 30 relative to vehicle-treated control; assay type: functional, organism-based; parameters: dose 200 mg/kg; summary of the method: as §2

Row | SMILES | EC50 (Vaccinia virus) | Activity (L1210 [1]) | EC50 (HeLa) | EC50 (Herpesviridae sp.) | ILS at 100 mg/kg (L1210 [2]) | ILS at 200 mg/kg (L1210 [3]) | ILS30 (L1210 [4]) | ILSmax (L1210 [4]) | Activity (L1210 [5]) | Ratio (L1210 [6]) | ILS at 1000 mg/kg (L1210 [7]) | ILS at 500 mg/kg (L1210 [8]) | Activity (L1210 [9]) | Activity (L1210 [10]) | Activity (L1210 [11])
1 | CCCCCCCC/C=C/CCCCCCCC(=O)OC[C@H]1O[C@@H](n2ccc(N)nc2=O)[C@@H](O)[C@@H]1OC(=O)CCCCCCC/C=C/CCCCCCCC | > 30 µM | inactive | 2.5 µg/mL (≈ 3.24 µM) | > 30 µM | 14% | > 253% | – | – | – | – | – | – | – | – | –
2 | CCCCCCCCCC(=O)O[C@H]1[C@H](O)[C@H](n2ccc(N)nc2=O)O[C@@H]1CO | 0.1 µM | – | 0.09 µg/mL (≈ 0.226 µM) | 0.34 µM | > 241% | > 224% | 5 mg/kg | 150 mg/kg | inactive | 30 | -23% | > 161% | – | – | –
3 | CCCCCCCCCCCCCCCC(=O)OC[C@H]1O[C@@H](n2ccc(N)nc2=O)[C@@H](O)[C@@H]1O | 0.3 µM | – | 0.08 µg/mL (≈ 0.166 µM) | 1.14 µM | > 257% | > 224% | 2 mg/kg | 150 mg/kg | – | 75 | – | -40% | inactive | Active | –
4 | CCCCCC(=O)O[C@H]1[C@H](O)[C@H](n2ccc(N)nc2=O)O[C@@H]1CO | 0.48 µM | inactive | 0.05 µg/mL (≈ 0.146 µM) | 1.5 µM | 5% | 21% | – | – | – | – | – | – | – | – | inactive
5 | CCCCCCCC/C=C\CCCCCCCCCCCC(=O)O[C@H]1[C@H](O)[C@H](n2ccc(N)nc2=O)O[C@@H]1CO | 17.5 µM | – | 0.16 µg/mL (≈ 0.284 µM) | > 30 µM | > 280% | > 280% | – | – | inactive | – | – | -34% | inactive | Active | Active
6 | CCCCCCCCCCCCCCCC(=O)O[C@H]1[C@H](O)[C@H](n2ccc(N)nc2=O)O[C@@H]1CO | 0.14 µM | – | 0.24 µg/mL (≈ 0.498 µM) | 0.67 µM | > 295% | > 295% | 1 mg/kg | 200 mg/kg | inactive | 200 | -19% | -20% | inactive | Active | Active
7 | Nc1ccn([C@@H]2O[C@H](CO)[C@@H](O)[C@@H]2O)c(=O)n1 [CYTARABINE] | 0.07 µM | – | 0.05 µg/mL (≈ 0.206 µM) | 0.16 µM | 8% | 7% | – | – | inactive | – | 34% | 16% | inactive | inactive | inactive
8 | CCCCCCCC/C=C\CCCCCCCC(=O)OC[C@H]1O[C@@H](n2ccc(N)nc2=O)[C@@H](O)[C@@H]1OC(=O)CCCCCCC/C=C\CCCCCCCC.Cl | 17.5 µM | inactive | 1.1 µg/mL | > 30 µM | 70% | > 190% | – | – | – | – | – | – | – | – | –
9 | CCCCCCCCCC(=O)OC[C@H]1O[C@@H](n2ccc(N)nc2=O)[C@@H](O)[C@@H]1O | 0.18 µM | – | 0.1 µg/mL (≈ 0.252 µM) | 0.86 µM | 59% | > 114% | 20 mg/kg | 500 mg/kg | – | 25 | -45% | > 122% | – | inactive | –
10 | CCCCCCCCCCCCCCCCCCCCCC(=O)O[C@H]1[C@H](O)[C@H](n2ccc(N)nc2=O)O[C@@H]1CO | > 30 µM | – | 1.1 µg/mL (≈ 1.94 µM) | > 30 µM | > 200% | > 215% | 2 mg/kg | 2000 mg/kg | Active | 1000 | > 240% | – | – | – | –
11 | CCCCCCCCCCCC(=O)O[C@H]1[C@H](O)[C@H](n2ccc(N)nc2=O)O[C@@H]1CO | 0.05 µM | Active | 0.08 µg/mL (≈ 0.188 µM) | 0.25 µM | > 258% | > 257% | – | – | inactive | – | -28% | – | – | – | –
12 | CCCCCCCC(=O)O[C@H]1[C@H](O)[C@H](n2ccc(N)nc2=O)O[C@@H]1CO | 0.11 µM | – | 0.1 µg/mL (≈ 0.271 µM) | 0.64 µM | 34% | 48% | – | – | inactive | – | 11% | 37% | inactive | inactive | inactive
13 | CCCCCCCCCCCCCCCCCCCCCC(=O)OC[C@H]1O[C@@H](n2ccc(N)nc2=O)[C@@H](O)[C@@H]1O | 0.45 µM | – | 0.04 µg/mL (≈ 0.0707 µM) | 12 µM | > 228% | > 295% | 1 mg/kg | 500 mg/kg | inactive | 500 | 45% | > 295% | Active | – | Active

Reference: ChEMBL document CHEMBL3272036, “Reactions of 2-acyloxyisobutyryl halides with nucleosides. Synthesis and biological evaluation of some 3"-acyl and 3',5'-diacyl derivatives of 1-beta-D-arabinofuranosylcytosine” (J Med Chem, 1976)
